Results as given in ChEMBL document CHEMBL1140780, “The expedient synthesis of 1,5-benzothiazepines as a family of cytotoxic drugs” (Bioorg Med Chem Lett, 2008).

Legend:
[1] = test system: LoVo; assay: Photocytotoxicity against human LoVo cells irradiated with 2.5 J cm^-2 ultraviolet radiation after 72 hrs by MTT assay; type: functional; conditions: light or radiation study
Summary of the method: (§1)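 Culture media, each with penicillin G, streptomycin and 10% FBS: HL-60 in RPMI-1640, NCTC 2544 in DMEM, LoVo in Ham's F12. Seeding was 8 × 10³ HL-60 or 5 × 10³ NCTC 2544/LoVo cells per well, 18 h at 37 °C. Drug in DMSO diluted with HBSS pH 7.2 was added for 30 min at 37 °C, then UVA applied (dose measured at 365 nm). Medium was replaced, 72 h incubation, MTT read-out. GI50 is the concentration giving 50% growth inhibition.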

[2] = test system: HL-60; assay: Photocytotoxicity against human HL60 cells irradiated with 2.5 J cm^-2 ultraviolet radiation after 72 hrs by MTT assay; type: functional; conditions: HL-60, light or radiation study; summary of the method: as §1
[3] = test system: LoVo; assay: Photocytotoxicity against human LoVo cells irradiated with 1.25 J cm^-2 ultraviolet radiation after 72 hrs by MTT assay; type: functional; conditions: light or radiation study; summary of the method: as §1
[4] = Photocytotoxicity against human NCTC 2544 cells irradiated with 1.25 J cm^-2 ultraviolet radiation after 72 hrs by MTT assay; type: cell-based; summary of the method: as §1
[5] = Photocytotoxicity against human NCTC 2544 cells irradiated with 2.5 J cm^-2 ultraviolet radiation after 72 hrs by MTT assay; type: cell-based; summary of the method: as §1
[6] = test system: HL-60; assay: Photocytotoxicity against human HL60 cells irradiated with 1.25 J cm^-2 ultraviolet radiation after 72 hrs by MTT assay; type: functional; conditions: HL-60, light or radiation study; summary of the method: as §1

| SMILES | GI50 [1] | GI50 [2] | GI50 [3] | GI50 at 72 h [4] | GI50 at 72 h [5] | GI50 [6] |
| --- | --- | --- | --- | --- | --- | --- |
| Cc1cc(F)ccc1C1=Nc2c(Br)cccc2SC(C(=O)O)C1 (stereo not given) | 13.2 µM | 0.9 µM | > 20 µM | > 20 µM | > 20 µM | 2.5 µM |
| Cc1cc(F)ccc1C1=Nc2ccc(Cl)cc2SC(C(=O)O)C1 (stereo not given) | – | 6.8 µM | – | – | – | > 10 µM |
| COc1ccc2c(c1)SC(C(=O)O)CC(c1ccc(F)cc1C)=N2 (stereo not given) | – | 10 µM | – | – | – | > 10 µM |
| Cc1ccc2c(c1)SC(C(=O)O)CC(c1ccc(F)cc1C)=N2 (stereo not given) | – | 10 µM | – | – | – | > 10 µM |
| Cc1cc(F)ccc1C1=Nc2c(F)cccc2SC(C(=O)O)C1 (stereo not given) | 1.94 µM | 0.8 µM | 3.8 µM | 7 µM | 2.6 µM | 6.6 µM |
| Cc1cc(F)ccc1C1=Nc2c(Cl)cccc2SC(C(=O)O)C1 (stereo not given) | 9.8 µM | 6.9 µM | 16.8 µM | > 20 µM | 6.9 µM | > 10 µM |
| COc1cccc2c1C(=O)c1c(O)c3c(c(O)c1C2=O)C[C@@](O)(C(=O)CO)C[C@@H]3O[C@H]1C[C@H](N)[C@H](O)[C@H](C)O1 [DOXORUBICIN] | 5.48 µM | 1.45 µM | 8.54 µM | 3.04 µM | 1.32 µM | 2.36 µM |
